The results in this text go back to ChEMBL document CHEMBL1155278, “3,4-Diaryl-isoxazoles and -imidazoles as potent dual inhibitors of p38alpha mitogen activated protein kinase and casein kinase 1delta” (J Med Chem, 2009).

Assay [1] has as its target RAC-alpha serine/threonine-protein kinase (Homo sapiens) (UniProt P31749). Description: Inhibition of PKBalpha assessed as residual activity at 10 uM by Cherenkov counting relative to control in presence of 5 uM ATP. The essentials:
(§1)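 Single-concentration profiling at 10 μM in a 78-kinase panel. Kinase activity is expressed as a percentage of control assays run without compound.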

In assay [2] the target is T1, Serine/threonine-protein kinase Sgk1 (Homo sapiens) (UniProt O00141).
T1 sequence (whole entry): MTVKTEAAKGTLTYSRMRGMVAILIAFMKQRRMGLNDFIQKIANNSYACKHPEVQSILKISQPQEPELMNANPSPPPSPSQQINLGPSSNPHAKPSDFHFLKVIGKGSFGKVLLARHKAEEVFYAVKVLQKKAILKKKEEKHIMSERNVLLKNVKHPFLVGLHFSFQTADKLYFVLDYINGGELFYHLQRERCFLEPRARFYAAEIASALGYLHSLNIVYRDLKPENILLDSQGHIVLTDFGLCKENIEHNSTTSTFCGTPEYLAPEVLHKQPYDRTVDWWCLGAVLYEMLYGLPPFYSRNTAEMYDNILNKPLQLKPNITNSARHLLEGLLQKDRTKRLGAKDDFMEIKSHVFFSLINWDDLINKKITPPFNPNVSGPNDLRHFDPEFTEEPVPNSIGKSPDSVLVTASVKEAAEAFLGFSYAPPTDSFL
Description: Inhibition of SGK1 assessed as residual activity at 10 uM by Cherenkov counting relative to control in presence of 20 uM ATP. The essentials:
as §1

For assay [3], the target named is Ribosomal protein S6 kinase beta-1 (Homo sapiens) (UniProt P23443). Nature of the assay: Inhibition of S6K1 assessed as residual activity at 10 uM by Cherenkov counting relative to control in presence of 20 uM ATP. The essentials:
as §1

In assay [4] the target is T2, Protein kinase C zeta type (Homo sapiens) (UniProt Q05513).
T2 sequence (whole entry): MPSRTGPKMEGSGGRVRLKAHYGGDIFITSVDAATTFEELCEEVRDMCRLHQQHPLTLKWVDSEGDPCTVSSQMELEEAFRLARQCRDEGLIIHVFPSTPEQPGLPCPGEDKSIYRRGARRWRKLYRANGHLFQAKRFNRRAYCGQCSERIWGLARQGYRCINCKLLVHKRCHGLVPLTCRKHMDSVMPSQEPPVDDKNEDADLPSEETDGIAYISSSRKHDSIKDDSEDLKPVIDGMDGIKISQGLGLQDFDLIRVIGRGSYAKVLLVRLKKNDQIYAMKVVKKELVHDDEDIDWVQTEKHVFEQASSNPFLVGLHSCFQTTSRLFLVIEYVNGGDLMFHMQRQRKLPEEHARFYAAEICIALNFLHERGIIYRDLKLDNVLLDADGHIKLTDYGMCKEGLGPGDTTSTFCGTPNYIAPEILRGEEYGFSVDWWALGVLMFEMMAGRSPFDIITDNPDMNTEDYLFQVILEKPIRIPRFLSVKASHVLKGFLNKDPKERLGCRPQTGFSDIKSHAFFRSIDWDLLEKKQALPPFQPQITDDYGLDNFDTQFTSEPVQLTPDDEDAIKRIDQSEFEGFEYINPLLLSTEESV
Nature of the assay: Inhibition of PKCzeta assessed as residual activity at 10 uM by Cherenkov counting relative to control in presence of 5 uM ATP. In a few lines: as §1

Assay [5] addresses Calcium/calmodulin-dependent protein kinase type 1 (Homo sapiens) (UniProt Q14012). Nature of the assay: Inhibition of CAMK1 assessed as residual activity at 10 uM by Cherenkov counting relative to control in presence of 50 uM ATP. The essentials:
(§2)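 Single-point profiling at 10 µM in a panel of 78 protein kinases. Kinase activity is expressed as a percentage relative to control assays without compound.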

A short description of assay [6]: Inhibition of PHK assessed as residual activity at 10 uM by Cherenkov counting relative to control.
Assay [7] deals with Serine/threonine-protein kinase Chk2 (Homo sapiens) (UniProt O96017). Nature of the assay: Inhibition of CHK2 assessed as residual activity at 10 uM by Cherenkov counting relative to control in presence of 20 uM ATP. The essentials: as §2
Sequence of Serine/threonine-protein kinase Chk2 (Homo sapiens) (O96017 whole entry, canonical isoform): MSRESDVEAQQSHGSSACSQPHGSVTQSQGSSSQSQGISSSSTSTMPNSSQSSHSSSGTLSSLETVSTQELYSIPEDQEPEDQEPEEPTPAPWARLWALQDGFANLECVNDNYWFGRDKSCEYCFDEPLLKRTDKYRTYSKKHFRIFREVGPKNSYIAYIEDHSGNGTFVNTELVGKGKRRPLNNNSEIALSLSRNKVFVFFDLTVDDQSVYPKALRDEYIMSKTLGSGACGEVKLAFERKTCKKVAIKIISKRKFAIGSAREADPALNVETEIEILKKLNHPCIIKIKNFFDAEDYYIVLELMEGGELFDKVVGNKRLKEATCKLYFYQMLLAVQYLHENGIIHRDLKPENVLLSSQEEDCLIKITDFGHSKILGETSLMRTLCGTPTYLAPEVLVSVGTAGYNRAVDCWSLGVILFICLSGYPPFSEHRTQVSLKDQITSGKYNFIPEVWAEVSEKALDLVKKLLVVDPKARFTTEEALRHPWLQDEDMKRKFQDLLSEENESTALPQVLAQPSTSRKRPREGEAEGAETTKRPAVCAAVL
The target in assay [8] is T3, Casein kinase I isoform delta (Homo sapiens, UniProt P48730). Description: Inhibition of CK1delta assessed as residual activity at 10 uM by Cherenkov counting relative to control in presence of 20 uM ATP. In a few lines: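 CK1δ tested within a 78-protein-kinase panel with compound at 10 µM. Activity is expressed as a percentage of kinase activity relative to control assays run without compound.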
Target sequence in this assay (P48730 whole entry, looked up, canonical isoform): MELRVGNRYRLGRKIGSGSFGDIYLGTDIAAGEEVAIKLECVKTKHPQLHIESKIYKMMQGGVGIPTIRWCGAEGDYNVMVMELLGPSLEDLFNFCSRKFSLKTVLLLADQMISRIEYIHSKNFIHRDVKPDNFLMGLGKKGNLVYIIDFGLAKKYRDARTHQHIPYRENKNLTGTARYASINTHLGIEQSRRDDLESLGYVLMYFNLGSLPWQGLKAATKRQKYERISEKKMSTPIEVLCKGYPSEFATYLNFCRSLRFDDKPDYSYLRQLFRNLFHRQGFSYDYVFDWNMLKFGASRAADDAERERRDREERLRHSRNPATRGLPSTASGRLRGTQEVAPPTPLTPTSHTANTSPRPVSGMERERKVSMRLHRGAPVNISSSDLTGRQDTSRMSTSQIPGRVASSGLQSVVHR

Assay [9] addresses Homeodomain-interacting protein kinase 3 (Homo sapiens) (UniProt Q9H422). Nature of the assay: Inhibition of HIPK3 assessed as residual activity at 10 uM by Cherenkov counting relative to control. The essentials: as §2
For assay [10], the target named is Serine/threonine-protein kinase PAK 4 (Homo sapiens) (UniProt O96013). Description: Inhibition of PAK4 assessed as residual activity at 10 uM by Cherenkov counting relative to control in presence of 5 uM ATP.
Sequence of Serine/threonine-protein kinase PAK 4 (Homo sapiens) (O96013 whole entry, looked up, the tested form may be a part, canonical isoform): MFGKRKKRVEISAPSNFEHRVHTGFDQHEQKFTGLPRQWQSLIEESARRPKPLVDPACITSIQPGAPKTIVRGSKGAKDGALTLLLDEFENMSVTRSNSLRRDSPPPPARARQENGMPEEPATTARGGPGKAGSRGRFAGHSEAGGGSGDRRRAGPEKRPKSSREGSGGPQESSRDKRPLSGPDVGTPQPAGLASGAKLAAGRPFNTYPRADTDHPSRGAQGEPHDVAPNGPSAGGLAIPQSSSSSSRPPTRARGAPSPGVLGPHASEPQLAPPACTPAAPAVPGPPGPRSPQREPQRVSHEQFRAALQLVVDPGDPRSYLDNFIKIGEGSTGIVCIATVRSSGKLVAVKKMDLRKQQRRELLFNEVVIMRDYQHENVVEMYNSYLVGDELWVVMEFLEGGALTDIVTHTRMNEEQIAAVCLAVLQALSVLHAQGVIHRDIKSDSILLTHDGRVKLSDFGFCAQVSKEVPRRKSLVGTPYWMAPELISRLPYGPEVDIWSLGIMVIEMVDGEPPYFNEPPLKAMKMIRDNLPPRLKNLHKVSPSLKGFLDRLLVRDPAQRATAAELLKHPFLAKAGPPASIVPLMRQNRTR
Assay [11] addresses T3, Casein kinase I isoform delta. Description: Inhibition of recombinant CK1delta kinase domain by Cherenkov counting.
Target sequence in this assay (P48730 whole entry, canonical isoform): as the sequence (P48730 whole entry, looked up, canonical isoform) above
Assay [12] addresses Mitogen-activated protein kinase 11 (Homo sapiens) (UniProt Q15759). Description: Inhibition of p38beta at 0.1 uM by Cherenkov counting. The essentials:
(§3)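 Single-concentration screen at 0.1 μM in a 76-kinase panel. ATP for each kinase was set near its Km for ATP. Residual activity is given as a percentage of control assays without compound, mean of n = 3 ± SD.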

Assay [13] concerns the target Mitogen-activated protein kinase 8 (Homo sapiens) (UniProt P45983). Description: Inhibition of JNK1 assessed as residual activity at 0.1 uM by Cherenkov counting relative to control in presence of 20 uM ATP. The essentials: (§4)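 Single-concentration selectivity screen at 0.1 μM against a panel of 76 protein kinases. Each kinase was run at an ATP level approximating its Km for ATP. Output is mean residual activity as % of the control assay without compound, n = 3 ± SD.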

In assay [14] the target is Mitogen-activated protein kinase 13 (Homo sapiens) (UniProt O15264). Nature of the assay: Inhibition of p38delta assessed as residual activity at 0.1 uM by Cherenkov counting relative to control. The essentials: as §3
Sequence of Mitogen-activated protein kinase 13 (Homo sapiens) (O15264 whole entry): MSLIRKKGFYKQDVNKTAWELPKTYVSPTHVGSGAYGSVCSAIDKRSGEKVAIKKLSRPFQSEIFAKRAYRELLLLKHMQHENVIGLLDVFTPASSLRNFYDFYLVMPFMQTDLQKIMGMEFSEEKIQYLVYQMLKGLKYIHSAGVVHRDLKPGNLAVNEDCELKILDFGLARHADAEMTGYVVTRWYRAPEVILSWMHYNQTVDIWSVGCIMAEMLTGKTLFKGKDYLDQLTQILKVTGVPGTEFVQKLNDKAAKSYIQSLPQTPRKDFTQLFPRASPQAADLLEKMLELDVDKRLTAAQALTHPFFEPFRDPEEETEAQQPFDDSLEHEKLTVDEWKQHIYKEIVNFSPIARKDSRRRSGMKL
Assay [15] addresses RAC-alpha serine/threonine-protein kinase (Homo sapiens) (UniProt P31749). Description: Inhibition of PKBalpha assessed as residual activity at 0.1 uM by Cherenkov counting relative to control in presence of 5 uM ATP. In a few lines: as §3
For assay [16], the target named is Ribosomal protein S6 kinase alpha-5 (Homo sapiens) (UniProt O75582). Description: Inhibition of MSK1 assessed as residual activity at 0.1 uM by Cherenkov counting relative to control in presence of 20 uM ATP. The essentials: as §4
For assay [17], the target named is MAP kinase-interacting serine/threonine-protein kinase 1 (Homo sapiens) (UniProt Q9BUB5). Description: Inhibition of MNK1 assessed as residual activity at 0.1 uM by Cherenkov counting relative to control in presence of 50 uM ATP. The essentials: as §4

Sequence of RAC-alpha serine/threonine-protein kinase (Homo sapiens) (P31749 whole entry): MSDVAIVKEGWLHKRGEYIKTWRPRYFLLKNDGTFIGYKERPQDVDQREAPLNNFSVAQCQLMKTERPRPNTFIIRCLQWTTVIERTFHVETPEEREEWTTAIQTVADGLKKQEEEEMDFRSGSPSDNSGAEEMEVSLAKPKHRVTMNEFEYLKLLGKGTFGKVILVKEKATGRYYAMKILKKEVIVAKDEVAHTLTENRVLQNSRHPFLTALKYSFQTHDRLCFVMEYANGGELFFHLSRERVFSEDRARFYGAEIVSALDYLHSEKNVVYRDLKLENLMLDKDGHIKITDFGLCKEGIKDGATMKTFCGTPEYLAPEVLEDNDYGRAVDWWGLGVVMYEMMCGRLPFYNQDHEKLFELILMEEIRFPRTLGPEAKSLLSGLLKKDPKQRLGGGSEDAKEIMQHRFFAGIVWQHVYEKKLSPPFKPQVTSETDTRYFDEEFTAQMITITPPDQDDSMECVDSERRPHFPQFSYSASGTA
Sequence of Calcium/calmodulin-dependent protein kinase type 1 (Homo sapiens) (Q14012 whole entry, looked up): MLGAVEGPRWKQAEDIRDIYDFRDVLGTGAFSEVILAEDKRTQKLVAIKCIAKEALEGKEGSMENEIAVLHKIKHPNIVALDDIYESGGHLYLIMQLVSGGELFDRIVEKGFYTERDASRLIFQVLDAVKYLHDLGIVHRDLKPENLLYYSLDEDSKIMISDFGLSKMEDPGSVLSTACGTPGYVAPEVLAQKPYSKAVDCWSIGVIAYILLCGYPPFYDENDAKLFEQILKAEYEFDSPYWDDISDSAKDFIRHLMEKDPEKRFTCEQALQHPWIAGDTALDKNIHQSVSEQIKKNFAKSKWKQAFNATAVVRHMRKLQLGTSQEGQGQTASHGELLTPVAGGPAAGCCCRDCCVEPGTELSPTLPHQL
Sequence of Homeodomain-interacting protein kinase 3 (Homo sapiens) (Q9H422 whole entry, looked up): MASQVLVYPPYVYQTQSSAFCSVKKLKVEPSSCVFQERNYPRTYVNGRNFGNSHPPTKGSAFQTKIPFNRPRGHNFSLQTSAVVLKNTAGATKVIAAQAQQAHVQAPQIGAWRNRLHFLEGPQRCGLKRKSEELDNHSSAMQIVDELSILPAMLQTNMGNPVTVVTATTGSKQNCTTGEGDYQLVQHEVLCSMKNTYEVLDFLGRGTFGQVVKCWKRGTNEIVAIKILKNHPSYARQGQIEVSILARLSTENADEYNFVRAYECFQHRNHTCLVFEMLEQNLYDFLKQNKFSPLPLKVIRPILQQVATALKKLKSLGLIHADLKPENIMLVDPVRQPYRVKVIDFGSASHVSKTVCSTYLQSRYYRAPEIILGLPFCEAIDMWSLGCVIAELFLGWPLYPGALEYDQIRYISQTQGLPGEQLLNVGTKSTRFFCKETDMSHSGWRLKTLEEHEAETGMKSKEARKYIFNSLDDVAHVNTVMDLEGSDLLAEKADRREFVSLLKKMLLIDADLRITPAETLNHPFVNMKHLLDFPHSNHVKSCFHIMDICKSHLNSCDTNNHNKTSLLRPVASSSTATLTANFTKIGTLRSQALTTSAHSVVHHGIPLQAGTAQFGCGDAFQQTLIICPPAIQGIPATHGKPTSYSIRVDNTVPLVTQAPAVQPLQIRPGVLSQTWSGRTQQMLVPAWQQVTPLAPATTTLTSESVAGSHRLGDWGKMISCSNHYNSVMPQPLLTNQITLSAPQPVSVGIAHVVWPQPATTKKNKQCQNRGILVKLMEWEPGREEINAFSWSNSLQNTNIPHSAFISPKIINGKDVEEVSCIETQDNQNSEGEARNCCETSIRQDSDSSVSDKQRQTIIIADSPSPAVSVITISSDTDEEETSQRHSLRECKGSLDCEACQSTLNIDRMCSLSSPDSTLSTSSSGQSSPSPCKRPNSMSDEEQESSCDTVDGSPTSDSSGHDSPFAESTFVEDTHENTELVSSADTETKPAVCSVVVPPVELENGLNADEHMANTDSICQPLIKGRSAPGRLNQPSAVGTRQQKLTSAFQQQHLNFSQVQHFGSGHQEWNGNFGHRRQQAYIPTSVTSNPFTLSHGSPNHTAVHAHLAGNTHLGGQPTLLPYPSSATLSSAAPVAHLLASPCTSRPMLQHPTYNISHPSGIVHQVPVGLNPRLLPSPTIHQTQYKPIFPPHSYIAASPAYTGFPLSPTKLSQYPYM
Sequence of Mitogen-activated protein kinase 11 (Homo sapiens) (Q15759 whole entry): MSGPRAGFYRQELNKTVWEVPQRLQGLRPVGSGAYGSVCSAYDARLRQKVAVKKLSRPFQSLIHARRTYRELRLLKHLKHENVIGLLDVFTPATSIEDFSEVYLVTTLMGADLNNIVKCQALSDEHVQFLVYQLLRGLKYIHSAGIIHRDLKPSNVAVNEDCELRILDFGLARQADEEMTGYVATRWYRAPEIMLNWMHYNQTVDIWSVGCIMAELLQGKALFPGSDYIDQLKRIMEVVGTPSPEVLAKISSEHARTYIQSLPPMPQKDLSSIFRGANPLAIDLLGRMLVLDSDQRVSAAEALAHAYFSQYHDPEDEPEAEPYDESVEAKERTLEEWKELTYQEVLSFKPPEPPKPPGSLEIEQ
Sequence of Mitogen-activated protein kinase 8 (Homo sapiens) (P45983 whole entry): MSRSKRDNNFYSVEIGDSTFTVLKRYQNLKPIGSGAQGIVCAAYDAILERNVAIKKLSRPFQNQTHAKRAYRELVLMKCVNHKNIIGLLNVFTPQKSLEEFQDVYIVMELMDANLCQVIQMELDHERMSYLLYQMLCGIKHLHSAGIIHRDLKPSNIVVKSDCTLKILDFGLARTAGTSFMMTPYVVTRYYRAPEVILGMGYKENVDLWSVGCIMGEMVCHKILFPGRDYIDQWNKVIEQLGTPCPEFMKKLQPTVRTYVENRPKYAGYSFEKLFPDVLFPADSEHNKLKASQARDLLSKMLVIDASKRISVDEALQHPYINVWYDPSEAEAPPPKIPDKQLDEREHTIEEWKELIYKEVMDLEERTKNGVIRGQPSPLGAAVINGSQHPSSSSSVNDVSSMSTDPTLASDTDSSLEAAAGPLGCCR

With `CC(C)c1noc(-c2ccc(F)cc2)c1-c1ccncc1`, the Activity in assay [1] came out at 94%; in [2] it was 91%; in assay [3] it was 98%; in assay [4], 91%; in assay [5], 76%; in [6], 99%. The Activity in [7] was found to be 109%; in assay [8], 55%; in assay [9], 100%; in assay [10] it was 107%.
For `CC(C)c1onc(-c2ccc(F)cc2)c1-c1ccncc1`, the Activity in assay [1] is 94%; in assay [2], 76%; in assay [3] it was 89%; in assay [4] it was 81%; in assay [5], 75%; in assay [6], 96%. Further, the Activity stood at 104% in [7], 6% in assay [8], 92% in [9] and 106% in assay [10].
For `COc1ccc(/C=C/C(=O)Nc2cc(-c3[nH]c(SC)nc3-c3ccc(F)cc3)ccn2)c(OC)c1`, in [11], the IC50 was 4 nM. In [12], the inhibition stood at 83%. Also, the Activity is 90% in [13]; 90% in assay [14]; 105% in assay [15]; 84% in [16]; 91% in [17].
Take `COc1ccc(/C=C/C(=O)Nc2cc(-c3[nH]c([S+](C)[O-])nc3-c3ccc(F)cc3)ccn2)c(OC)c1` (centres undefined): the IC50 in assay [11] was determined as 5 nM. In [12], this molecule had an inhibition of 54%. Also, the Activity is 53% in assay [13]; 100% in [14]; 105% in assay [15]; 97% in [16]; 96% in assay [17].
